The source made the active and inactive calls. The rule behind the calls is not given here.
Target: GATA4/NKX2-5 (Mus musculus, UniProt P42582+Q08369)
Test: Inhibition of mouse GATA4/NKX2-5 transcriptional synergy expressed in African green monkey COS-1 cells measured after 30 hrs by dual luciferase reporter gene assay
Format: cell-based
Conditions: not given
How it was run: (§1)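 COS-1 cells co-transfected (Fugene 6, DNA:reagent 1:3) with p3xNKE-luc, Renilla pRL-TKd238 control, and pMT2-GATA4, pMT2-NKX2-5, both, or empty pMT2; DNA balanced with pMT2. Compounds added 6 h post-transfection in 0.1% DMSO, medium renewed at 24 h, lysis at 30 h. Dual-luciferase read-out, firefly/Renilla normalized to vehicle; duplicate wells.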

GATA4/NKX2-5, sequence (Q08369 whole entry): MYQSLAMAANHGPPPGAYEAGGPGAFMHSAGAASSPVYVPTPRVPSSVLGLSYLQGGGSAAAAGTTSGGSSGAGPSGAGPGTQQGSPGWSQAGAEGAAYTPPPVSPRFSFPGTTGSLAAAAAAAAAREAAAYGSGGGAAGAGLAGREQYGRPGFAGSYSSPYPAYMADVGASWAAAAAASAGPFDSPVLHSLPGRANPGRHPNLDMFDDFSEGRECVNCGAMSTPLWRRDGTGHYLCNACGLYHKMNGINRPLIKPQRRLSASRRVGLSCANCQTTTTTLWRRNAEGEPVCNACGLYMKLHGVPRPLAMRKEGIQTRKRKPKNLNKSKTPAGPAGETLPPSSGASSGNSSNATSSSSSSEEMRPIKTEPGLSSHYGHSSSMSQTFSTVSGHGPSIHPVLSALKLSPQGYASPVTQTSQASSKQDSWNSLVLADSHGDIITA
GATA4/NKX2-5, sequence (P42582 whole entry): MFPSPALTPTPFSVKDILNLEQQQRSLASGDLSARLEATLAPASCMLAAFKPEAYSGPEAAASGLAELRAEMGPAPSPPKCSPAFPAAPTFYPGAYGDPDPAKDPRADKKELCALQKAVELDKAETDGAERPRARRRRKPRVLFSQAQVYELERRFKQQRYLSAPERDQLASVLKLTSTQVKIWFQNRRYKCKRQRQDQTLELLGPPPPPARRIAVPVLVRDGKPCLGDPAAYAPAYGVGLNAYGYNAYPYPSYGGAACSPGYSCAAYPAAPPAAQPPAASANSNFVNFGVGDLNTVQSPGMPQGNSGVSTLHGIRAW

Row | IC50 | SMILES
1 | 23 µM | CC(C)CNC(=O)c1ccc(NC(=O)C2CC2)cc1
2 | > 50 µM | CCN(CC)c1ccc(/C=N/n2c(S)nnc2-c2ccccc2)c(OC)c1
3 | > 50 µM | CCNc1ccc(NC(=O)c2c(-c3ccccc3)noc2CO)cc1
4 | > 50 µM | COc1cccc(C(=O)Nc2ccc(C(=O)NCC(C)C)cc2)c1
5 | > 50 µM | CC(C)c1ccc(/C=N/n2c(S)nnc2-c2cccnc2)cc1
6 | > 50 µM | CCN(CC)S(=O)(=O)c1cccc(NC(=O)c2c(-c3ccccc3)noc2C)c1
7 | 37 µM | CC(C)COC(=O)c1ccc(NC(=O)CCC(=O)O)cc1
8 | 13 µM | Sc1nnc(-c2ccccc2)n1/N=C/c1cccc(Oc2ccccc2)c1
9 | 21 µM | CCc1ccc(/C=C2\SC(=O)NC2=O)cc1
10 | > 50 µM | CCC(CC)C(=O)Nc1ccc(C(=O)NCC(C)C)cc1
11 | 50 µM | O=C(O)/C(=C/c1ccccc1)c1c(F)c(F)c(F)c(F)c1F
12 | > 50 µM | CCCOC(=O)c1ccc(NC(=O)c2c(-c3ccccc3)noc2C)cc1
13 | 33 µM | Cc1onc(-c2ccccc2)c1C(=O)Nc1cccc(S(=O)(=O)N2CCCC2)c1
14 | > 50 µM | CC(C)CNC(=O)c1ccc(NC(=O)C2CCCO2)cc1 (configuration not stated)
15 | > 50 µM | Cc1onc(-c2ccccc2)c1C(=O)Nc1ccc(-n2cnnn2)cc1
16 | 18 µM | Cc1onc(-c2ccccc2)c1C(=O)Nc1ccc(C(C)(C)C)cc1
17 | 20 µM | Cc1onc(-c2ccccc2)c1C(=O)Nc1ccc(-c2nnc3n2CCCCC3)cc1
18 | 8 µM | CCN1C(=O)S/C(=C\c2ccc(N3CCCC3)c(F)c2)C1=O
19 | 37 µM | Sc1nnc(-c2ccccc2)n1/N=C/c1ccc(OC2CCCC2)cc1
20 | 50 µM | c1ccc(-c2nonc2-c2ccccc2)cc1
21 | > 50 µM | CCN(CC)S(=O)(=O)c1cc(NC(=O)c2c(-c3ccccc3)noc2C)ccc1C
22 | 42 µM | CC(C)CNC(=O)c1ccc(NC(=O)C(F)(F)F)cc1
23 | 20 µM | CCC(C)c1ccc(NC(=O)c2c(-c3ccccc3Cl)noc2C)cc1 (configuration not stated)
24 | > 50 µM | Cc1onc(-c2ccccc2)c1C(=O)Nc1ccc(Sc2nccn2C)cc1
25 | 7 µM | CN(C)c1ccc(/C=N/n2c(S)nnc2-c2ccncc2)cc1

Row | IC50 | SMILES
26 | > 50 µM | Cc1ccc(C(=O)Nc2ccc(C(=O)OCC(C)C)cc2)cc1C
27 | 20 µM | O=C1NC(=O)/C(=C/c2cccc([N+](=O)[O-])c2)S1
28 | > 50 µM | COc1cccc(/C=N/n2c(S)nnc2-c2ccccc2)c1
29 | 7 µM | CC(C)(C)c1ccc(/C=N/n2c(S)nnc2-c2ccncc2)cc1
30 | 8 µM | COc1cccc(/C=N/n2c(S)nnc2-c2ccccc2)c1OC
31 | > 50 µM | Cc1onc(-c2ccccc2)c1C(=O)Nc1ccc(N2CCCCC2)cc1
32 | 16 µM | Cc1onc(-c2ccccc2)c1C(=O)Nc1ccc(C(C)C)cc1
33 | > 50 µM | Cc1onc(-c2ccccc2)c1C(=O)Nc1ccc(S(=O)(=O)N2CCOCC2)cc1
34 | 28 µM | Cc1onc(-c2ccccc2)c1C(=O)Nc1ccc(S(=O)(=O)Nc2ncccn2)cc1
35 | > 50 µM | CCCC(=O)Nc1ccc(C(=O)NCC(C)C)cc1
36 | 38 µM | Cc1onc(-c2ccccc2Cl)c1C(=O)Nc1ccc(N2CCOCC2)cc1
37 | > 50 µM | CC(C)CNC(=O)c1ccc(NC(=O)C2CCCCC2)cc1
38 | 6 µM | CCN(CC)c1ccc(/C=N/n2c(S)nnc2C2CCCCC2)cc1
39 | 7 µM | CCOc1ccc(/C=N/n2c(S)nnc2C2CCCCC2)cc1
40 | > 50 µM | Cc1nc(-c2ccc(NC(=O)c3c(-c4ccccc4)noc3C)cc2)cs1
41 | 8 µM | CCOc1ccccc1/C=N/n1c(S)nnc1-c1ccccc1
42 | 20 µM | C=CCc1cccc(/C=N/n2c(S)nnc2-c2ccccc2)c1O
43 | 20 µM | Cc1onc(-c2ccccc2)c1C(=O)Nc1ccc(C(=O)OC(C)C)cc1
44 | 28 µM | Cc1onc(-c2ccccc2)c1C(=O)Nc1cccc(S(=O)(=O)NC2=NC=CC2)c1
45 | > 50 µM | COc1cccc(/C=N/n2c(SC)nnc2-c2ccccc2)c1OC
46 | > 50 µM | CCCCOc1ccc(/C=N/n2c(S)nnc2CC)cc1
47 | > 50 µM | CC(C)CNC(=O)c1ccc(NC(=O)c2cccs2)cc1
48 | 26 µM | CCOc1ccc(/C=C2\SC(=O)N(CC)C2=O)cc1OCC
49 | > 50 µM | Cc1cccc(/C=N/n2c(S)nnc2-c2ccccc2)c1
50 | 20 µM | Cc1onc(-c2ccccc2)c1C(=O)Nc1cccc(S(=O)(=O)NCc2ccco2)c1

Row | IC50 | SMILES
51 | 9 µM | CC(C)COC(=O)c1ccc(NC(=O)c2cccs2)cc1
52 | 19 µM | CCN(CC)c1ccc(/C=N/n2c(S)nnc2-c2ccc(OC)cc2)cc1
53 | 11 µM | COc1ccc(/C=N/n2c(S)nnc2-c2ccccc2)cc1C
54 | 20 µM | CCOc1ccc(NC(=O)c2c(-c3ccccc3)noc2C)cc1
55 | 10 µM | COc1ccc(/C=N/n2c(S)nnc2C2CCCCC2)cc1OCc1ccccc1
56 | 32 µM | CCC(C)c1ccc(NC(=O)c2c(-c3ccccc3)noc2C)cc1 (configuration not stated)
57 | 11 µM | Cc1onc(-c2ccccc2)c1C(=O)Nc1ccc(OC(F)(F)F)cc1
58 | 5 µM | CCOc1ccc(/C=C2\SC(=O)N(CC)C2=O)cc1
59 | 13 µM | Cc1onc(-c2ccccc2)c1C(=O)Nc1ccc(OC(C)C)cc1
60 | > 50 µM | Cc1onc(-c2ccccc2)c1C(=O)Nc1ccc(N2CCOCC2)cc1
61 | > 50 µM | Cc1onc(-c2ccccc2)c1C(=O)Nc1ccc(Oc2ccccc2)cc1
62 | 30 µM | CCOc1ccc(/C=N/n2c(SC)nnc2-c2ccccc2)cc1OCC
63 | > 50 µM | Fc1cccc(/C=N/n2c(S)nnc2-c2ccccc2)c1
64 | 24 µM | COc1ccc(/C=N/n2c(SC)nnc2-c2ccccc2)cc1C
65 | 17 µM | Cc1onc(-c2ccccc2)c1C(=O)Nc1ccc2c(c1)CCC2
66 | 23 µM | Cc1onc(-c2ccccc2)c1C(=O)Nc1ccc2c(c1)OC1(CCCC1)O2
67 | > 50 µM | CC(C)COC(=O)c1ccc(NC(=O)COc2ccccc2Cl)cc1
68 | > 50 µM | CC(C)CNC(=O)c1ccc(NC(=O)c2ccccc2)cc1
69 | 20 µM | Cc1onc(-c2ccccc2)c1C(=O)Nc1cccc(C(=O)NC2CC2)c1
70 | 22 µM | Cc1onc(-c2ccccc2Cl)c1C(=O)Nc1ccc(C(C)(C)C)cc1
71 | 10 µM | CC(C)CCN1C(=O)S/C(=C\c2ccc(N(C)C)cc2)C1=O
72 | 30 µM | CC(C)(C)c1ccc(/C=N/n2c(S)nnc2-c2cccnc2)cc1
73 | > 50 µM | CCCOc1ccc(NC(=O)c2c(-c3ccccc3)noc2C)cc1

Row | SMILES | IC50
74 | O=c1cc(-c2ccc(O)c(O)c2)oc2cc(O)cc(O)c12 [LUTEOLIN] | 22 µM
75 | Cc1onc(-c2ccccc2)c1C(=O)Nc1ccc(C#N)c(Cl)c1 | 16 µM
76 | O=c1cc(-c2ccc(O)cc2)oc2cc(O)cc(O)c12 [APIGENIN] | 24 µM

Target: GATA4/NKX2-5 (Mus musculus) (UniProt Q08369+P42582)
Test: Inhibition of mouse GATA4/NKX2-5 transcriptional synergy expressed in African green monkey COS-1 cells at 20 uM measured after 30 hrs by dual luciferase reporter gene assay
Format: cell-based
Conditions: 5 uM, in the assay text read “5 uM” for “20 uM”
How it was run: as §1

Row | inhibition | SMILES
77 | Active | CCOc1ccc(/C=C2\SC(=O)N(CC)C2=O)cc1

Target: T1, GATA4/NKX2-5 (Rattus norvegicus) (UniProt P46152+O35767)
Test: Inhibition of GATA4/NKX2-5 interaction in neonatal rat ventricular cardiomyocytes assessed as decrease in endothelin-1 induced mRNA level of ANP at 20 uM preincubated for 1 hr followed by endothelin-1 addition measured after 23 hrs by real-time PCR analysis
Conditions: not given
How it was run: (§2)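 Neonatal rat ventricular myocytes (2–4-day-old Sprague-Dawley or Wistar), preplated, seeded on 6-well plates, moved to complete serum-free medium next day and cultured 24 h. Compounds (10–100 μM) added 1 h before 100 nM endothelin-1 or none; ANP and BNP mRNA quantified by RT-PCR at 24 h, normalized to 18S RNA, relative to vehicle; mean ± SD, n = 3–6.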

Row | inhibition | SMILES
78 | Active | CC(C)COC(=O)c1ccc(NC(=O)c2cccs2)cc1
79 | Active | Cc1onc(-c2ccccc2)c1C(=O)Nc1ccc(OC(F)(F)F)cc1
80 | Active | Cc1onc(-c2ccccc2)c1C(=O)Nc1ccc(OC(C)C)cc1

Row | SMILES | inhibition
81 | Cc1onc(-c2ccccc2)c1C(=O)Nc1ccc(C#N)c(Cl)c1 | Active

Target: T1, GATA4/NKX2-5 (Rattus norvegicus)
Test: Inhibition of GATA4/NKX2-5 interaction in neonatal rat ventricular cardiomyocytes assessed as decrease in endothelin-1 induced mRNA level of BNP at 20 uM preincubated for 1 hr followed by endothelin-1 addition measured after 23 hrs by real-time PCR analysis
Conditions: not given
How it was run: as §2

Row | inhibition | SMILES
82 | Active | Cc1onc(-c2ccccc2)c1C(=O)Nc1ccc(OC(F)(F)F)cc1

From ChEMBL document CHEMBL4028856, “Discovery of Small Molecules Targeting the Synergy of Cardiac Transcription Factors GATA4 and NKX2-5” (J Med Chem, 2017)
